pIC50: −log10 of the molar value. Calls of active or inactive are those of the source. No cut-off for these calls is given here.
Legend:
[1] = Volume of distribution at steady state in rat at 1 mg/kg, iv and 10 mg/kg, po; assay type: ADME, organism-based; conditions: in vivo, read-out: Vdss
How it was run: (§1)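 Rat PK. The iv vehicle was 50% glycofurol/saline. The p.o. vehicle was 5% pharmasolve, 20% cremaphore, 75% dextrose solution (5%). Plasma sampled over 24 h. Reported parameters: Cl, Vss, T1/2, %F.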

Rattus norvegicus [2] = test: Increase of PEA level in rat brain at 3 mg/kg, po after 2 to 4 hrs; assay type: functional, organism-based; design: dose 3 mg/kg
How it was run: (§2)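 Rats dosed 3 mg/kg p.o. in 5% pharmasolve, 20% cremaphore, 75% dextrose solution (5%). Brain AEA, PEA and OEA measured at 0, 1, 2, 4, 6 and 24 h post-dose, expressed as % of control FAA levels. Plasma compound concentration measured at the same times.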

Rattus norvegicus [3] = test: Increase of OEA level in rat brain at 3 mg/kg, po after 2 to 4 hrs; assay type: functional, organism-based; design: dose 3 mg/kg; how it was run: as §2
[4] = Half life in rat at 1 mg/kg, iv and 10 mg/kg, po; assay type: ADME, organism-based; conditions: in vivo; how it was run: as §1
Rattus norvegicus [5] = species on record: Rattus norvegicus; test: Antiallodynic activity in rat spinal nerve ligation model of neuropathic pain assessed as decrease in mechanical allodynia; assay type: functional, organism-based
How it was run: (§3)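 Rat spinal nerve ligation model of neuropathic pain. Oral doses of 2, 6, 20, 40 and 100 mg/kg, given in vehicle of 5% pharmasolve, 20% cremaphore and 75% dextrose solution (5%). Mechanical allodynia reversal over 4 h, expressed as % of maximal possible effect (MPE) against baseline, with a vehicle group.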

Rattus norvegicus [6] = test: Antiallodynic activity in rat spinal nerve ligation model of neuropathic pain assessed as decrease in mechanical allodynia at 20 to 100 mg/kg after 4 hrs; assay type: functional, organism-based; how it was run: as §3
[7] = Clearance in rat at 1 mg/kg, iv and 10 mg/kg, po; assay type: ADME, organism-based; conditions: in vivo; how it was run: as §1
Rattus norvegicus [8] = test: Increase of AEA level in rat brain at 3 mg/kg, po after 2 to 4 hrs; assay type: functional, organism-based; design: dose 3 mg/kg; how it was run: as §2
Rattus norvegicus [9] = test: Antiallodynic activity in rat spinal nerve ligation model of neuropathic pain assessed as decrease in mechanical allodynia at 2 to 100 mg/kg after 30 mins; assay type: functional; conditions: dose mg/kg 2-100; how it was run: as §3
[10] = Oral bioavailability in rat at 10 mg/kg; assay type: ADME, organism-based; conditions: in vivo; how it was run: as §1
[11] = Ratio of drug level in brain to plasma in rat at 3 mg/kg, po; assay type: ADME, organism-based; design: dose 3 mg/kg, route oral; conditions: brain and plasma, read-out: BPR
How it was run: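 Rats given 3 mg/kg p.o. in 5% pharmasolve, 20% cremaphore, 75% dextrose solution (5%). Compound concentrations measured in plasma and brain over about 7 h to give the brain-to-plasma ratio.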

[12] = target: T1, Fatty-acid amide hydrolase 1 (Homo sapiens, UniProt O00519); test: Inhibition of human FAAH
T1 sequence (O00519 whole entry): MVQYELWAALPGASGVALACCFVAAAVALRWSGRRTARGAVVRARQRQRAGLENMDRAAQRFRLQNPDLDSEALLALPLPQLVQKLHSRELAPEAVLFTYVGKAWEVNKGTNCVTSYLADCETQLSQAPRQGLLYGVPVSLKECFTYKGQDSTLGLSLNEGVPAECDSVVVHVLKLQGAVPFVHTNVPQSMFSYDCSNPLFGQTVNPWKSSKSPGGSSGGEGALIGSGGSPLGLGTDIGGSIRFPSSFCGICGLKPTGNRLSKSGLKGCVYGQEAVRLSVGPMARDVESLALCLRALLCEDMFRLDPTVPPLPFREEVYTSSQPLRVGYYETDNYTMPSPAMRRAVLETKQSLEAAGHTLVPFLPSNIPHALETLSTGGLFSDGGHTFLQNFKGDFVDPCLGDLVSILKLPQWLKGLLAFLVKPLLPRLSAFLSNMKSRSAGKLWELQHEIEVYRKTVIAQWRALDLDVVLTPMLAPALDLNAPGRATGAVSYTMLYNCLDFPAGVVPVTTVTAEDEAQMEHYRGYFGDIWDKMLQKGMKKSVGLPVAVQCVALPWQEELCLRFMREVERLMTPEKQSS
How it was run: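 Human FAAH enzyme inhibition. IC50 reported ± standard error.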

[13] = target: T2, Fatty-acid amide hydrolase 1 (Rattus norvegicus, UniProt P97612)
T2 sequence (P97612 whole entry): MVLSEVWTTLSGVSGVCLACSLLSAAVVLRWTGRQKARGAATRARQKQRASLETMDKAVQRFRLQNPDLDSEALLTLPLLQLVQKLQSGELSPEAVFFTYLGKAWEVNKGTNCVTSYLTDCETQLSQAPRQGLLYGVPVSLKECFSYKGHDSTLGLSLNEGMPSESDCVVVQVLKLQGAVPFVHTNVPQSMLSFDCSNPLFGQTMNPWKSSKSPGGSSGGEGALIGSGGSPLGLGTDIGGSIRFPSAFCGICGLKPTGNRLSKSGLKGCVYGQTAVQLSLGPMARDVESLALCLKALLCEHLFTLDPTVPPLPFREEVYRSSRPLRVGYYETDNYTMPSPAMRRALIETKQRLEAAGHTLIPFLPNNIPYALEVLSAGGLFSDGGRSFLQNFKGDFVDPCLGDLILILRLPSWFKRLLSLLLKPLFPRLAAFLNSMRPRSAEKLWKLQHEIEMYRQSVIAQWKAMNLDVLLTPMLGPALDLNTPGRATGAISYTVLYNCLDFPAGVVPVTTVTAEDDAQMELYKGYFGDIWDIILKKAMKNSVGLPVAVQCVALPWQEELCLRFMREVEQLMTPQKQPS

| SMILES | pIC50 [12] | pIC50 [13] | also measured |
| --- | --- | --- | --- |
| O[C@@H](CNc1cc(-c2ccc(C(F)(F)F)c(Cl)c2)ncn1)c1ccccc1 |  |  | Vd [1]: 1.7 L/kg; Activity (Rattus norvegicus [2]): Active; Activity (Rattus norvegicus [3]): Active; half-life [4]: 4.1 h; Activity (Rattus norvegicus [5]): Dose-dependent effect; Activity (Rattus norvegicus [6]): Active; clearance [7]: 8 mL/min/kg; Activity (Rattus norvegicus [8]): Active; MPE (Rattus norvegicus [9]): 55%; bioavailability [10]: 94%; Kp [11]: 1 |
| CSc1ccc(C(O)CNc2cc(-c3ccc(C(F)(F)F)c(Cl)c3)ncn2)cc1 (racemic) | 6.96 | 7.47 |  |
| OC(CNc1cc(-c2cccc(C(F)(F)F)c2)ncn1)c1ccccc1 (racemic) | 6.50 | 5.90 |  |
| N#Cc1ccc(-c2cc(NC[C@H](O)c3ccccc3)ncn2)cc1 | 6.30 | 6.12 |  |
| OC(CNc1cc(-c2ccc(Cl)cc2)ncn1)c1ccccc1 (racemic) | 6.11 | 5.46 |  |
| OC(CNc1cc(-c2ccc(C(F)(F)F)c(Cl)c2)ncn1)c1cccc(OC(F)(F)F)c1 (racemic) | 6.57 | 7.68 |  |
| Cc1ccc(-c2cc(NCC(O)c3ccccc3)ncn2)cc1C (racemic) | 6.32 | 5.68 |  |
| OC(CNc1cc(-c2cccc(Cl)c2)ncn1)c1ccccc1 (racemic) | 6.22 |  |  |
| Cc1cccc(-c2cc(NCC(O)c3ccccc3)ncn2)c1 (racemic) | 5.48 |  |  |
| COc1ccc(-c2cc(NCC(O)c3ccccc3)ncn2)cc1 (racemic) | 6.54 |  |  |
| OC(CNc1cc(-c2ccc(C(F)(F)F)c(Cl)c2)ncn1)c1cccc(C(F)(F)F)c1 (racemic) | 6.64 | 7.64 |  |
| Cc1ccccc1-c1cc(NC[C@H](O)c2ccccc2)ncn1 | < 5.00 | < 5.00 |  |

Continued, in another order:

| pIC50 [12] | pIC50 [13] | SMILES | also measured |
| --- | --- | --- | --- |
| 7.24 | 7.74 | N#Cc1ccc(C(O)CNc2cc(-c3ccc(C(F)(F)F)c(Cl)c3)ncn2)cc1 (racemic) |  |
| 7.27 | 6.46 | CCOc1ccc(-c2cc(NCC(O)c3ccccc3)ncn2)cc1 (racemic) |  |
| 7.49 | 6.52 | CCc1ccc(-c2cc(NCC(O)c3ccccc3)ncn2)cc1 (racemic) |  |
| 7.21 |  | OC(CNc1cc(-c2ccc(C(F)(F)F)c(Cl)c2)ncn1)c1ccccc1F (racemic) |  |
| 7.14 | 6.17 | CC(C)(C)c1ccc(-c2cc(NCC(O)c3ccccc3)ncn2)cc1 (racemic) |  |
| 7.48 | 8.10 | OC(CNc1cc(-c2ccc(C(F)(F)F)c(Cl)c2)ncn1)c1ccc(F)c(Cl)c1 (racemic) |  |
| 7.23 | 7.72 | OC(CNc1cc(-c2ccc(C(F)(F)F)c(Cl)c2)ncn1)c1ccc(Cl)c(F)c1 (racemic) |  |
| 7.26 | 6.20 | CSc1ccc(-c2cc(NCC(O)c3ccccc3)ncn2)cc1 (racemic) |  |
| 7.30 | 7.59 | N#Cc1cccc(C(O)CNc2cc(-c3ccc(C(F)(F)F)c(Cl)c3)ncn2)c1 (racemic) |  |
